Measurements from PMC5116011 (The Journal of antibiotics, 2016).
In brackets after ≈: the same amount, converted by molar mass. Like-named read-outs stand apart in the source and are kept apart here.

Legend:
[1] = tested on: E. coli BW25113 ΔtolC derivative JW5503-1; experiment: MIC, microbroth dilution in Mueller-Hinton broth; assay type: cell-based, Escherichia coli; conditions: for MIC: Escherichia coli
E. coli BW25113 = experiment: MIC, microbroth dilution in Mueller-Hinton broth; assay type: cell-based, Escherichia coli; conditions: for MIC EC MH+BP/CCCP: MH broth with 30 µg/ml 2,2′-bipyridyl and 50 µg/ml CCCP; for MIC EC +: with clavulanic acid (6µg/ml); for MIC: Escherichia coli, BW25113, read-out: MIC EC, E. coli BW25113
S. aureus NRS 70 (MRSA) = experiment: MIC, microbroth dilution in Mueller-Hinton broth; assay type: cell-based; conditions: Staphylococcus aureus, MRSA|NRS70, read-out: MIC MRSA
Method in brief: (§1)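 CLSI broth microdilution in cation-adjusted Mueller-Hinton broth. Inocula were grown from MH agar colonies in MH broth, with a final inoculum of 10^5 CFU/ml. Test compound final range was 200–0.2 µg/ml, incubated 37°C for 18–20 h. MIC was the lowest concentration preventing visible growth. Runs were at least duplicate, and the mean MIC was reported.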

S. pneumoniae R6 = experiment: MIC, microbroth dilution in Mueller-Hinton broth; assay type: cell-based; conditions: Streptococcus pneumoniae, R6, read-out: MIC SP
Method in brief: as §1

P. vulgaris ATCC 33420 = experiment: MIC, microbroth dilution in Mueller-Hinton broth; assay type: cell-based; conditions: Proteus vulgaris, ATCC33420, read-out: MIC PV
[2] = tested on: S. aureus -ATCC29213 (MSSA); experiment: MIC, microbroth dilution in Mueller-Hinton broth; assay type: cell-based; conditions: Staphylococcus aureus, read-out: MIC MSSA
Method in brief: as §1

P. mirabilis ATCC 25933 = experiment: MIC, microbroth dilution in Mueller-Hinton broth; assay type: cell-based; conditions: Proteus mirabilis, ATCC25933, read-out: MIC PM
[3] = tested on: E. coli BW25113 ΔampC derivative JW4111-2; assay type: cell-based, Escherichia coli; conditions: for MIC: Escherichia coli, BW25113, read-out: MIC ECΔampC −
P. aeruginosa PA01 = experiment: MIC, microbroth dilution in Mueller-Hinton broth; assay type: cell-based, Pseudomonas aeruginosa; conditions: for MIC PA MH+BP/CCCP / MIC PA +: P. aeruginosa PA01; for MIC PA MH+BP/CCCP: MH broth with 30 µg/ml 2,2′-bipyridyl and 50 µg/ml CCCP; for MIC PA +: with clavulanic acid (6µg/ml); for MIC: Pseudomonas aeruginosa
B. anthracis sterne = experiment: microbe, parasite or virus in culture; assay type: cell-based; conditions: Bacillus anthracis, read-out: MIC BA
B. subtilis ATCC23857 = experiment: MIC, microbroth dilution in Mueller-Hinton broth; assay type: cell-based; conditions: Bacillus subtilis, ATCC23857, read-out: MIC BS
Method in brief: as §1

E. faecalis ATCC33186 = experiment: MIC, microbroth dilution in Mueller-Hinton broth; assay type: cell-based; conditions: Enterococcus faecalis, ATCC33186, read-out: MIC EF
Method in brief: as §1

S. pyogenes ATCC700294 = experiment: MIC, microbroth dilution in Mueller-Hinton broth; assay type: cell-based; conditions: Streptococcus pyogenes, ATCC700294, read-out: MIC SPy
Method in brief: as §1

[4] = BW25113, read-out: MIC ECΔtolC MH
[5] = BW25113, read-out: MIC ECΔtolC MH+BP

SMILES	MIC ECΔtolC MH+BP/CCCP [1]	MIC ECΔtolC MH+CCCP [1]	MIC EC MH+BP/CCCP (E. coli BW25113; E. coli BW25113)	MIC EC + (E. coli BW25113; E. coli BW25113)	MIC (E. coli BW25113; Mueller-Hinton broth (Table 2))	MIC (S. aureus NRS 70 (MRSA))	MIC (S. pneumoniae R6)	MIC (P. vulgaris ATCC 33420)	MIC [2]	MIC (P. mirabilis ATCC 25933)	MIC ECΔampC + [3]	MIC PA MH+BP/CCCP (P. aeruginosa PA01)	MIC PA + (P. aeruginosa PA01)	MIC (P. aeruginosa PA01; PA01, read-out: MIC PA)	MIC (P. aeruginosa PA01; PA01, read-out: MIC PA MH)	MIC (P. aeruginosa PA01; PA01, read-out: MIC PA MH+BP)	MIC (P. aeruginosa PA01; PA01, read-out: MIC PA MH+CCCP)	MIC (P. aeruginosa PA01; PA01, read-out: MIC PA −)	MIC (B. anthracis sterne)	MIC (B. subtilis ATCC23857)	also measured
CC(C)(C)OCC1NC(=O)C(C(=O)NC(C(=O)NC2C(=O)N3C2SC(C)(C)C3C(=O)O)c2ccccc2)=C1O (centres unmarked) [Compound 1940]	1.56 µg/mL (≈ 2.78 µM)	6.25 µg/mL (≈ 11.1 µM)	12.5 µg/mL (≈ 22.3 µM)	12.5 µg/mL	50 µg/mL (≈ 89.2 µM)	25 µg/mL (≈ 44.6 µM)	0.78 µg/mL (≈ 1.39 µM)	50 µg/mL (≈ 89.2 µM)	1.56 µg/mL (≈ 2.78 µM)	6.25 µg/mL (≈ 11.1 µM)	6.25 µg/mL	6.25 µg/mL (≈ 11.1 µM)	12.5 µg/mL	25 µg/mL (≈ 44.6 µM)	25 µg/mL (≈ 44.6 µM)	12.5 µg/mL (≈ 22.3 µM)	12.5 µg/mL (≈ 22.3 µM)	25 µg/mL (≈ 44.6 µM)	3.13 µg/mL (≈ 5.58 µM)	3.13 µg/mL (≈ 5.58 µM)	MIC ([1]; BW25113, read-out: MIC ECΔtolC): 12.5 µg/mL (≈ 22.3 µM); MIC [1, 4]: 12.5 µg/mL (≈ 22.3 µM); MIC [1, 5]: 3.13 µg/mL (≈ 5.58 µM); MIC [3]: 12.5 µg/mL (≈ 22.3 µM); MIC (E. faecalis ATCC33186): 25 µg/mL (≈ 44.6 µM); MIC (S. pyogenes ATCC700294): 0.78 µg/mL (≈ 1.39 µM)
CN1CC(O)=C(C(=O)NC(C(=O)NC2C(=O)N3C2SC(C)(C)C3C(=O)O)c2ccccc2)C1=O (centres unmarked) [Compound 2742]	1.56 µg/mL (≈ 3.19 µM)	6.25 µg/mL (≈ 12.8 µM)	12.5 µg/mL (≈ 25.6 µM)	25 µg/mL	100 µg/mL (≈ 205 µM)	100 µg/mL (≈ 205 µM)	1.56 µg/mL (≈ 3.19 µM)	100 µg/mL (≈ 205 µM)	1.56 µg/mL (≈ 3.19 µM)	6.25 µg/mL (≈ 12.8 µM)	12.5 µg/mL	6.25 µg/mL (≈ 12.8 µM)	12.5 µg/mL	25 µg/mL (≈ 51.2 µM)	25 µg/mL (≈ 51.2 µM)	12.5 µg/mL (≈ 25.6 µM)	12.5 µg/mL (≈ 25.6 µM)	25 µg/mL (≈ 51.2 µM)	6.25 µg/mL (≈ 12.8 µM)	3.13 µg/mL (≈ 6.41 µM)	MIC ([1]; BW25113, read-out: MIC ECΔtolC): 12.5 µg/mL (≈ 25.6 µM); MIC [1, 4]: 12.5 µg/mL (≈ 25.6 µM); MIC [1, 5]: 6.25 µg/mL (≈ 12.8 µM); MIC [3]: 25 µg/mL (≈ 51.2 µM); MIC (E. faecalis ATCC33186): 25 µg/mL (≈ 51.2 µM); MIC (S. pyogenes ATCC700294): 1.56 µg/mL (≈ 3.19 µM)
CC1(C)SC2C(NC(=O)C(NC(=O)C3=C(O)C(c4ccccc4)NC3=O)c3ccccc3)C(=O)N2C1C(=O)O (centres unmarked) [Compound 2745]	0.78 µg/mL (≈ 1.42 µM)	1.56 µg/mL (≈ 2.83 µM)	12.5 µg/mL (≈ 22.7 µM)	12.5 µg/mL	100 µg/mL (≈ 182 µM)	25 µg/mL (≈ 45.4 µM)	0.39 µg/mL (≈ 0.708 µM)	12.5 µg/mL (≈ 22.7 µM)	0.78 µg/mL (≈ 1.42 µM)	3.13 µg/mL (≈ 5.68 µM)	6.25 µg/mL	12.5 µg/mL (≈ 22.7 µM)	25 µg/mL	25 µg/mL (≈ 45.4 µM)	25 µg/mL (≈ 45.4 µM)	50 µg/mL (≈ 90.8 µM)	12.5 µg/mL (≈ 22.7 µM)	25 µg/mL (≈ 45.4 µM)	6.25 µg/mL (≈ 11.4 µM)	3.13 µg/mL (≈ 5.68 µM)	MIC ([1]; BW25113, read-out: MIC ECΔtolC): 3.13 µg/mL (≈ 5.68 µM); MIC [1, 4]: 3.13 µg/mL (≈ 5.68 µM); MIC [1, 5]: 1.56 µg/mL (≈ 2.83 µM); MIC [3]: 6.25 µg/mL (≈ 11.4 µM); MIC (E. faecalis ATCC33186): 12.5 µg/mL (≈ 22.7 µM); MIC (S. pyogenes ATCC700294): 0.78 µg/mL (≈ 1.42 µM)
CC1(C)SC2C(NC(=O)C(NC(=O)C3=C(O)C(Cc4ccco4)NC3=O)c3ccccc3)C(=O)N2C1C(=O)O (centres unmarked) [Compound 3002]	0.78 µg/mL (≈ 1.41 µM)	1.56 µg/mL (≈ 2.81 µM)	1.56 µg/mL (≈ 2.81 µM)	6.25 µg/mL	6.25 to 12.5 µg/mL (≈ 11.3 to 22.5 µM)	50 µg/mL (≈ 90.2 µM)	0.39 µg/mL (≈ 0.703 µM)	25 µg/mL (≈ 45.1 µM)	0.78 µg/mL (≈ 1.41 µM)	1.56 µg/mL (≈ 2.81 µM)	6.25 µg/mL	3.13 µg/mL (≈ 5.64 µM)	3.13 µg/mL	12.5 µg/mL (≈ 22.5 µM)	12.5 µg/mL (≈ 22.5 µM)	12.5 µg/mL (≈ 22.5 µM)	6.25 µg/mL (≈ 11.3 µM)	12.5 µg/mL (≈ 22.5 µM)	3.13 µg/mL (≈ 5.64 µM)	1.56 µg/mL (≈ 2.81 µM)	MIC EC (E. coli BW25113; E. coli BW25113, Mueller-Hinton broth (Table 2)): 6.25 µg/mL (≈ 11.3 µM); MIC (E. faecalis ATCC33186): 25 µg/mL (≈ 45.1 µM); MIC (S. pyogenes ATCC700294): 0.39 µg/mL (≈ 0.703 µM)
CC1NC(=O)C(C(=O)NC(C(=O)NC2C(=O)N3C2SC(C)(C)C3C(=O)O)c2ccccc2)=C1O (centres unmarked) [Compound 2746]	1.56 µg/mL (≈ 3.19 µM)	3.13 µg/mL (≈ 6.41 µM)	12.5 µg/mL (≈ 25.6 µM)	50 µg/mL	200 µg/mL (≈ 409 µM)	50 µg/mL (≈ 102 µM)	0.39 µg/mL (≈ 0.798 µM)	100 µg/mL (≈ 205 µM)	1.56 µg/mL (≈ 3.19 µM)	3.13 µg/mL (≈ 6.41 µM)	25 µg/mL	12.5 µg/mL (≈ 25.6 µM)	25 µg/mL	50 µg/mL (≈ 102 µM)	50 µg/mL (≈ 102 µM)	50 µg/mL (≈ 102 µM)	12.5 µg/mL (≈ 25.6 µM)	50 µg/mL (≈ 102 µM)	1.56 µg/mL (≈ 3.19 µM)	3.13 µg/mL (≈ 6.41 µM)	MIC [1, 5]: 6.25 µg/mL (≈ 12.8 µM); MIC [3]: 50 µg/mL (≈ 102 µM); MIC (E. faecalis ATCC33186): 25 µg/mL (≈ 51.2 µM); MIC (S. pyogenes ATCC700294): 0.39 µg/mL (≈ 0.798 µM)
